In ChEMBL document CHEMBL1153264, “(1,2,3-Triazol-4-yl)benzenamines: synthesis and activity against VEGF receptors 1 and 2” (Bioorg Med Chem Lett, 2009):

Assays:
[1] = target: T1, Vascular endothelial growth factor receptor 2 (Homo sapiens, UniProt P35968); assay: Inhibition of VEGFR2 by HTRF assay in presence of 2 uM ATP
How it was run: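 HTRF kinase assay with KDR enzyme (3–4 ng) and biotinylated pGAT substrate. ATP added to start, 45 min at RT. Stopped with EDTA/KF buffer plus Eu-cryptate anti-phosphotyrosine antibody, 2 h RT, then HTRF read. IC50 from 10-point log concentration curves, mean of at least two duplicate runs.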

[2] = target: Vascular endothelial growth factor receptor 1 (Homo sapiens, UniProt P17948); assay: Inhibition of VEGFR1 by HTRF assay
[3] = target: T1, Vascular endothelial growth factor receptor 2; assay: Inhibition of VEGF-induced phosphorylation of VEGFR2 by cell-based ELISA
[4] = target: T1, Vascular endothelial growth factor receptor 2; assay: Binding affinity to VEGFR2 at IC50 in presence of ATP
How it was run: (§1)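 ATP competition assay with VEGFR-2. Five concentrations of ³²P ATP across 0-100 µM, each incubated with enzyme for 45 min at RT. Inhibitor was absent or present at two fixed levels.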

[5] = target: T1, Vascular endothelial growth factor receptor 2; assay: Binding affinity to VEGFR2 at IC90 in presence of ATP; how it was run: as §1
[6] = target: Insulin-like growth factor 1 receptor (Homo sapiens) (UniProt P08069); assay: Inhibition of IGF1R at 10 uM
[7] = target: Insulin receptor (Homo sapiens) (UniProt P06213); assay: Inhibition of IR at 10 uM
[8] = target: Fibroblast growth factor receptor 1 (Homo sapiens) (UniProt P11362); assay: Inhibition of FGFR1 at 10 uM
[9] = target: Receptor-type tyrosine-protein kinase FLT3 (Homo sapiens) (UniProt P36888); assay: Inhibition of Flt3 at 10 uM
[10] = target: Epidermal growth factor receptor (Homo sapiens) (UniProt P00533); assay: Inhibition of EGFR at 10 uM
[11] = target: Receptor tyrosine-protein kinase erbB-2 (Homo sapiens) (UniProt P04626); assay: Inhibition of ErbB2 at 10 uM
[12] = target: Hepatocyte growth factor receptor (Homo sapiens) (UniProt P08581); assay: Inhibition of c-Met at 10 uM
[13] = target: Macrophage-stimulating protein receptor (Homo sapiens) (UniProt Q04912); assay: Inhibition of Ron at 10 uM
[14] = Inhibition of PKA at 10 uM
[15] = target: Glycogen synthase kinase-3 beta (Homo sapiens) (UniProt P49841); assay: Inhibition of GSK3-beta at 10 uM
[16] = target: Bcr/Abl fusion protein (Homo sapiens) (UniProt P00519+P11274); assay: Inhibition of Bcr-Abl at 10 uM; type: protein assay
[17] = Inhibition of Bcr-Abl T315 mutant at 10 uM
[18] = target: Cyclin-dependent kinase 1 (Homo sapiens) (UniProt P06493); assay: Inhibition of Cdk1 at 10 uM
[19] = target: Cyclin-dependent kinase 2 (Homo sapiens) (UniProt P24941); assay: Inhibition of Cdk2 at 10 uM
[20] = target: Proto-oncogene tyrosine-protein kinase Src (Homo sapiens) (UniProt P12931); assay: Inhibition of Src at 10 uM
[21] = target: T2, Aurora kinase A (Homo sapiens) (UniProt O14965); assay: Inhibition of Aurora A at 10 uM
T2 sequence (whole entry): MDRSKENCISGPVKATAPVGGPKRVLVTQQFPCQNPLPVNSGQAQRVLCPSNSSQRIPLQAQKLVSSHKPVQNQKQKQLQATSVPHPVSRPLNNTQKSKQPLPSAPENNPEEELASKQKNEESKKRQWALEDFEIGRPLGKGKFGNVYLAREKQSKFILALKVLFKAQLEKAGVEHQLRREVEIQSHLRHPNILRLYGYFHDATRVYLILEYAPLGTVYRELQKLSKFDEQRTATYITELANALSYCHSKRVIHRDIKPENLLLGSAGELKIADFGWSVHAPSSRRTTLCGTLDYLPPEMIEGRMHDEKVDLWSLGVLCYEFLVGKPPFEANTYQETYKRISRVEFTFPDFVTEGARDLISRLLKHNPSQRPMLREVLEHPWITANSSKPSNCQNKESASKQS

[22] = target: Aurora kinase B (Homo sapiens) (UniProt Q96GD4); assay: Inhibition of Aurora B at 10 uM
[23] = target: Serine/threonine-protein kinase PLK1 (Homo sapiens) (UniProt P53350); assay: Inhibition of Plk1 at 10 uM

Sequence of Vascular endothelial growth factor receptor 1 (P17948 whole entry): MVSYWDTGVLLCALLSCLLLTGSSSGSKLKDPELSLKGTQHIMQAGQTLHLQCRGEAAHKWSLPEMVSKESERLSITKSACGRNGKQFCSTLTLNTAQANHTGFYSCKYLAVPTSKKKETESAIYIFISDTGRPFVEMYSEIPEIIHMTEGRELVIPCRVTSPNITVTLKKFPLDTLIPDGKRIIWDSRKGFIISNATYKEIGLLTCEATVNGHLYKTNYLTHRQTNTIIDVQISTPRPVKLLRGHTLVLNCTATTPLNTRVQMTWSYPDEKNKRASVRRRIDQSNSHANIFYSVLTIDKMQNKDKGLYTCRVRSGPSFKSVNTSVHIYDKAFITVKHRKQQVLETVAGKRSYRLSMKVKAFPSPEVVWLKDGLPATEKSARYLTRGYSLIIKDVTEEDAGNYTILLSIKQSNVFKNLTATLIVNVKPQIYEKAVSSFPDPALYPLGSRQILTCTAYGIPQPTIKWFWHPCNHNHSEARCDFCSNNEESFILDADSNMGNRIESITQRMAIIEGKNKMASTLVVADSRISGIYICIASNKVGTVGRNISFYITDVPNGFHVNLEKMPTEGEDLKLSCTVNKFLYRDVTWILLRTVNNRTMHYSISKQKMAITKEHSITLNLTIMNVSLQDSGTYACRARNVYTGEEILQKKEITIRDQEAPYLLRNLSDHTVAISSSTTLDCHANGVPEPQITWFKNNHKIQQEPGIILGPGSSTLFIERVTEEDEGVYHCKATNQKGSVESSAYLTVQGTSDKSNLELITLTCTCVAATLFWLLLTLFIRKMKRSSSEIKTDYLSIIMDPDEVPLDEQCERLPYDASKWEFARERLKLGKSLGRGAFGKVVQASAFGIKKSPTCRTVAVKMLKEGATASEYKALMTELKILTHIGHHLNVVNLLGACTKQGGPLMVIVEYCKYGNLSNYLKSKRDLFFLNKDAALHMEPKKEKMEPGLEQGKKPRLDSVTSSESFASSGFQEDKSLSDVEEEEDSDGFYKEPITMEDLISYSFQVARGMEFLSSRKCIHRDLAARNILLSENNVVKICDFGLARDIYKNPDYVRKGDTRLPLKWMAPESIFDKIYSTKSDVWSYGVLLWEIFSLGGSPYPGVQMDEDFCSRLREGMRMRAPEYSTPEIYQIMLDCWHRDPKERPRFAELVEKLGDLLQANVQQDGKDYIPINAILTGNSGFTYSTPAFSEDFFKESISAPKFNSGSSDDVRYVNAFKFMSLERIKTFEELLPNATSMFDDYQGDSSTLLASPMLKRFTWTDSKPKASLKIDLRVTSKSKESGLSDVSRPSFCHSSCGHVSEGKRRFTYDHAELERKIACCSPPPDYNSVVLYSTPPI
Sequence of Receptor-type tyrosine-protein kinase FLT3 (Homo sapiens) (P36888 whole entry): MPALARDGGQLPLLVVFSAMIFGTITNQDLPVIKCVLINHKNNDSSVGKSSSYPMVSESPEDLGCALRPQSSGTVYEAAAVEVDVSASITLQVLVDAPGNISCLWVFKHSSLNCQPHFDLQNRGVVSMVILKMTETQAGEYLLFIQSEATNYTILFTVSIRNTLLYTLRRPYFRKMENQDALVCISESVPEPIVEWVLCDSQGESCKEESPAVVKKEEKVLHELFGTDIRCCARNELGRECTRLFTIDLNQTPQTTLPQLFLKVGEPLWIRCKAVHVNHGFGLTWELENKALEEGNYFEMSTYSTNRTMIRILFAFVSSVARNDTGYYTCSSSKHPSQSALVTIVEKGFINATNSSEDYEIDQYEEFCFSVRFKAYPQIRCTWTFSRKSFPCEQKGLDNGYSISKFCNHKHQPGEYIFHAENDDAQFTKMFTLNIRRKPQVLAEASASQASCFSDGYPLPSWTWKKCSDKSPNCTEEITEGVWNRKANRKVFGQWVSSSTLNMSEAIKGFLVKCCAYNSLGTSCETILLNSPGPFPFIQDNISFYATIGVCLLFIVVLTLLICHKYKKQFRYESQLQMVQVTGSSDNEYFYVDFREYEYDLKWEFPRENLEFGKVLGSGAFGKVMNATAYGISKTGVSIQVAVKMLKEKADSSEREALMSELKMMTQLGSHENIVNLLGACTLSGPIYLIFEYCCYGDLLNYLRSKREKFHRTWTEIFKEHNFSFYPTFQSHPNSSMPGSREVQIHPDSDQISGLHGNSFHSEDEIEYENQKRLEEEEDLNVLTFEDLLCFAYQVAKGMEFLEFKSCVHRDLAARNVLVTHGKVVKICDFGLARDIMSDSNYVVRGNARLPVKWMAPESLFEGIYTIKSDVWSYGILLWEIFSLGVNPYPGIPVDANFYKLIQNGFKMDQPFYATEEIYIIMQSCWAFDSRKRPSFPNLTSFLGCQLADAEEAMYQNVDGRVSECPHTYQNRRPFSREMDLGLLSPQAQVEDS
Sequence of Macrophage-stimulating protein receptor (Homo sapiens) (Q04912 25-304 limits assumed): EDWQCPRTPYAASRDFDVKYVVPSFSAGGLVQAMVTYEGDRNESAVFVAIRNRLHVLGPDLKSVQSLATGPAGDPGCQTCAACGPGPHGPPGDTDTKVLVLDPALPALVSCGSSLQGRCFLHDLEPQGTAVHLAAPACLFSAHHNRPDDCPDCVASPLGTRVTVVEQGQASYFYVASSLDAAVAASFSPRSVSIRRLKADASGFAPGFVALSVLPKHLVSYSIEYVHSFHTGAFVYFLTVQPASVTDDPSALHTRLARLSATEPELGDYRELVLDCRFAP
Sequence of Macrophage-stimulating protein receptor (Homo sapiens) (Q04912 310-1400 limits assumed): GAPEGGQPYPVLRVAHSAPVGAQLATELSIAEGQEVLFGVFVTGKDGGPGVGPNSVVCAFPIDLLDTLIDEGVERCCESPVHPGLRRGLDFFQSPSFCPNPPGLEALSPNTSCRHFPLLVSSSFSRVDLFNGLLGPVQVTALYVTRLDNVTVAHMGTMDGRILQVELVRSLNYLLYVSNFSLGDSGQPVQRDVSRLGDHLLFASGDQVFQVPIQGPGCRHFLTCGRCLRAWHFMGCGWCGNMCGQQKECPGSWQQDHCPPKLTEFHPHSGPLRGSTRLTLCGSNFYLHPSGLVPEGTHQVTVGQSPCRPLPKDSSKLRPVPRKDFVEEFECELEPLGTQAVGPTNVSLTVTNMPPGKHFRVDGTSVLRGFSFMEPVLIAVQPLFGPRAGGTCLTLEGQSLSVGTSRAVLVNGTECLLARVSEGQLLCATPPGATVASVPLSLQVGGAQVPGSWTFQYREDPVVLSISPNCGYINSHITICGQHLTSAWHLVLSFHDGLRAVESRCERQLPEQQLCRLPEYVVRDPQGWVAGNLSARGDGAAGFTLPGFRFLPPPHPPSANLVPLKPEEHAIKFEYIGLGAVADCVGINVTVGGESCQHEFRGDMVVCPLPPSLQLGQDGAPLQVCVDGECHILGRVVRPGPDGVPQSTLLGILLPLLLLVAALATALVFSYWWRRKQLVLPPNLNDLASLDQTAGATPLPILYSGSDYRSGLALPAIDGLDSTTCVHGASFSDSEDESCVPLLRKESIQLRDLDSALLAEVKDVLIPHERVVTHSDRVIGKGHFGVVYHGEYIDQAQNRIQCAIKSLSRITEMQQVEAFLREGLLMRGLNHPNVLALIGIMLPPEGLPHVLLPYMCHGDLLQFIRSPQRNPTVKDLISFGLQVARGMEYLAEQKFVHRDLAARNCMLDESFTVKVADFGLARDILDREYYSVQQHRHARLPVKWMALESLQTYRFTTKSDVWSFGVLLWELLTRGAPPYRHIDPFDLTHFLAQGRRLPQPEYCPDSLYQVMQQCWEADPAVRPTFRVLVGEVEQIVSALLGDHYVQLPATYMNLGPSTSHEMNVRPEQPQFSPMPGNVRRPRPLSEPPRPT
Sequence of Cyclin-dependent kinase 1 (Homo sapiens) (P06493 whole entry, looked up): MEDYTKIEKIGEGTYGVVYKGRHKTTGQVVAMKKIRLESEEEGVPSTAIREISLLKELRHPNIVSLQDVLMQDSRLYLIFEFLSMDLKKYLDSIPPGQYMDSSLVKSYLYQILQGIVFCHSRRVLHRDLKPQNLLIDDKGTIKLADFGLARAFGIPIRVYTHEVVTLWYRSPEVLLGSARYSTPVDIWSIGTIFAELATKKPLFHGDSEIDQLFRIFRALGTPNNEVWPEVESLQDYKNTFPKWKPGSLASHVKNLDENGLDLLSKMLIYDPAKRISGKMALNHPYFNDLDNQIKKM
Sequence of Fibroblast growth factor receptor 1 (Homo sapiens) (P11362 22-822 limits assumed): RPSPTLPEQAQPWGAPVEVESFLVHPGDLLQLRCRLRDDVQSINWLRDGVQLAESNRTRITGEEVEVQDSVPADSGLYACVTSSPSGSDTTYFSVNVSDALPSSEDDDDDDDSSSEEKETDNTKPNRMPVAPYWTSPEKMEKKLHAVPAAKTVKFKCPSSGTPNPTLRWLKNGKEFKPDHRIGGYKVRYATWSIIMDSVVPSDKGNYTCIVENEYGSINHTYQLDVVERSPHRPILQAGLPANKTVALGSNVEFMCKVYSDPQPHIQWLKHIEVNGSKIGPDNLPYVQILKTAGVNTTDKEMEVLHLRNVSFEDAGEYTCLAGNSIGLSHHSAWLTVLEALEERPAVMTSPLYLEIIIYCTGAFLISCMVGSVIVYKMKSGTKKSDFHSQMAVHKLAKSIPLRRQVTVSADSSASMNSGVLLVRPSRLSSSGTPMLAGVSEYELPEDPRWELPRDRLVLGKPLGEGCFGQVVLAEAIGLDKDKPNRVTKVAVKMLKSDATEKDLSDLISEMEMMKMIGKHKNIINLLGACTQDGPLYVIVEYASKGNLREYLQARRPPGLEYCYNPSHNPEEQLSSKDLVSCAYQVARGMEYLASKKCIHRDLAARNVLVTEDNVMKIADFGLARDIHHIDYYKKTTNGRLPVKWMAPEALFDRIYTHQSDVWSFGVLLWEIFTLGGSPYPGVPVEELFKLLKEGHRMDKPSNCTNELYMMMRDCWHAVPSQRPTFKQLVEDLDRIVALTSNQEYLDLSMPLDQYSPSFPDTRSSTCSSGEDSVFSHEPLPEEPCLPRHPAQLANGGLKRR

Compound	IC50 [1] [nM]	IC50 [2] [nM]	IC50 [3] [nM]	inhibition [6] [%]	inhibition [7] [%]	inhibition [8] [%]	inhibition [9] [%]	inhibition [10] [%]	inhibition [11] [%]	inhibition [12] [%]	inhibition [13] [%]	inhibition [14] [%]	inhibition [15] [%]	inhibition [16] [%]	inhibition [17] [%]	inhibition [18] [%]	inhibition [19] [%]	inhibition [20] [%]	inhibition [21] [%]	inhibition [22] [%]	also measured
FC(F)(F)c1cccc(-n2cc(-c3ccccc3NCc3ccncc3)nn2)c1	51	66	96	< 30	< 30	< 30	< 30	< 30	< 30	< 30	< 30	< 30	< 30	< 30	< 30	< 30	< 30	< 30	< 30	< 30	Ki [4]: 90 nM; Ki [5]: 80 nM; inhibition [23]: < 30%
CC(C)c1cccc(-n2cc(-c3ccccc3NCc3ccncc3)nn2)c1	110	130	150	< 30	< 30	< 30	< 30	< 30	< 30	< 30	< 30	< 30	< 30	< 30	< 30	< 30	< 30	< 30	< 30	< 30	Ki [4]: 160 nM; Ki [5]: 140 nM; inhibition [23]: < 30%
Clc1cccc(-n2cc(-c3ccccc3NCc3ccncc3)nn2)c1	87	130	160	< 30	< 30	< 30	< 30	< 30	< 30	< 30	< 30	< 30	< 30	< 30	< 30	< 30	< 30	< 30	< 30	< 30	Ki [4]: 120 nM; Ki [5]: 110 nM; inhibition [23]: < 30%
FC(F)(F)c1ccc(-n2cc(-c3ccccc3NCc3ccncc3)nn2)cc1Cl	930	1130	2920	< 30	< 30	< 30	< 30	< 30	< 30	< 30	< 30	< 30	< 30	< 30	< 30	< 30	< 30	< 30	< 30	< 30	inhibition [23]: < 30%
Clc1cccc(-n2cc(-c3ccccc3NCc3ccnc4ccccc34)nn2)c1	190	170	270	< 30	< 30	< 30	< 30	< 30	< 30	< 30	< 30	< 30	< 30	< 30	< 30	< 30	< 30	< 30	< 30	< 30	inhibition [23]: < 30%
Clc1cccc(-n2cc(-c3ccccc3NCc3cccnc3)nn2)c1	4230	> 10000	> 10000	< 30	< 30	< 30	< 30	< 30	< 30	< 30	< 30	< 30	< 30	< 30	< 30	< 30	< 30	< 30	< 30	< 30	inhibition [23]: < 30%
FC(F)(F)Oc1ccc(-n2cc(-c3ccccc3NCc3ccncc3)nn2)cc1	1220	1130	3110	< 30	< 30	< 30	< 30	< 30	< 30	< 30	< 30	< 30	< 30	< 30	< 30	< 30	< 30	< 30	< 30	< 30	inhibition [23]: < 30%
Clc1cccc(-n2cc(-c3ccccc3NCc3ccccn3)nn2)c1	> 10000	> 10000	> 10000	< 30	< 30	< 30	< 30	< 30	< 30	< 30	< 30	< 30	< 30	< 30	< 30	< 30	< 30	< 30	< 30	< 30	inhibition [23]: < 30%
